Measured values collected from several papers.
Compare with care: the assays were run in different laboratories.
CDK2 with cyclin A2: Cyclin-dependent kinase 2, with cyclin A2 (CDK2, Homo sapiens, UniProt P24941)
ST14: Suppressor of tumorigenicity 14 protein (ST14, Homo sapiens, UniProt Q9Y5Y6)

Structure (SMILES)	target	test	setting	measurement	result
CNC(=O)c1cc(Oc2ccc(NC(=O)Nc3ccc(Cl)c(C(F)(F)F)c3)cc2)ccn1	CDK2 with cyclin A2	enzyme activity, inhibitor	0.5 µM	inhibition	74%
COc1cc(-c2cncc3c2CN(C)Cc2cc(N4CCNCC4)ccc2-3)cc(OC)c1OC	Dual specificity protein kinase CLK3 (CLK3, Homo sapiens, UniProt P49761)	enzyme activity, inhibitor	1 µM	remaining activity	103%
N=C(N)NCCC[C@H](NC(=O)C1(NC(=O)[C@H](Cc2cscn2)NC(=O)CCc2ccccc2)CC1)C(=O)c1nc2ccccc2s1	ST14	enzyme activity, inhibitor	0.1 µM	remaining activity	19%
Cc1cc([C@@H](C)Nc2ccccc2C(=O)O)c2nc(N3CCC(F)(F)CC3)c(C#N)c(=O)n2c1	Cyclin-dependent kinase 2 (CDK2, Homo sapiens, UniProt P24941)	binding, competition with immobilised ligand	10 µM	remaining binding	98%
C=CC(=O)N1CCC(COCC(=O)N2CCN(c3nc(-c4cnc(N)nc4C(F)F)nc(N4CCOC[C@@H]4C)n3)CC2)CC1	Mitogen-activated protein kinase kinase kinase kinase 1 (MAP4K1, Homo sapiens, UniProt Q92918)	binding, competition with immobilised ligand	1 µM	remaining binding	100%
N=C(N)NCCC[C@H](NC(=O)[C@@H](CC1CCCCC1)NC(=O)[C@H](Cc1cscn1)NC(=O)CCc1ccccc1)C(=O)c1nc2ccccc2s1	ST14	enzyme activity, inhibitor	0.1 µM	remaining activity	95%
CC(=O)Nc1c(N)nc(SCC(=O)NN)[nH]c1=O	CDK2 with cyclin A2	enzyme activity, inhibitor	200 pM	inhibition	3.98%
N=C(N)NCCC[C@H](NC(=O)[C@H](Cc1ccccc1I)NC(=O)[C@H](Cc1cscn1)NC(=O)CCc1ccccc1)C(=O)c1nc2ccccc2s1	ST14	enzyme activity, inhibitor	0.1 µM	remaining activity	90%
CC(=O)Nc1c(N)nc(SCC(=O)N/N=C/c2ccc([N+](=O)[O-])cc2)[nH]c1=O	CDK2 with cyclin A2	enzyme activity, inhibitor	10 nM	inhibition	15%
CNc1ncc2c(/C=C/C(=O)N3CCC(OC)CC3)nn(Cc3cccc(C(F)(F)F)c3)c2n1	Mitogen-activated protein kinase 10 (MAPK10, Homo sapiens, UniProt P53779)	enzyme activity, inhibitor, radiometric	1 µM	remaining activity	87%
